These results are taken from ChEMBL document CHEMBL3758119, “Functionalized imidazolium and benzimidazolium salts as paraoxonase 1 inhibitors: Synthesis, characterization and molecular docking studies” (Bioorg Med Chem, 2016).

Each structure is given as a SMILES string.

The target in test [1] is T1, Serum paraoxonase/arylesterase 1 (Homo sapiens, UniProt P27169). Kind of test: Inhibition of human serum PON1 using paraoxon as substrate by spectrophotometric analysis. In outline:
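PON1 purified from human serum (ammonium sulphate precipitation, then hydrophobic interaction chromatography; stored with 2 mM CaCl2). Paraoxon 2 mM final; p-nitrophenol release followed at 412 nm for 2 min at 37 °C. Five inhibitor concentrations tested. Activity without compound taken as 100%. Measured in duplicate and corrected for non-enzymatic hydrolysis. IC50 read from activity-percentage graphs.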

Test [2] has as its target T1, Serum paraoxonase/arylesterase 1. The experiment in a line: Competitive inhibition of human serum PON1 using paraoxon as substrate by Lineweaver-Burk plot analysis. Summed up: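 Human serum PON1 purified by ammonium sulphate precipitation (60–80%) and hydrophobic interaction chromatography, stored with 2 mM CaCl2. Paraoxon hydrolysis followed by p-nitrophenol appearance at 412 nm for 2 min at 37 °C, pH 8.00. Eight paraoxon concentrations (0.5–1.2 mM) run at two inhibitor concentrations (6.7 µM and 4.7 µM). Readings taken in duplicate and corrected for non-enzymatic hydrolysis. Ki and inhibition type taken from Lineweaver–Burk plots.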

T1 sequence (P27169 whole entry): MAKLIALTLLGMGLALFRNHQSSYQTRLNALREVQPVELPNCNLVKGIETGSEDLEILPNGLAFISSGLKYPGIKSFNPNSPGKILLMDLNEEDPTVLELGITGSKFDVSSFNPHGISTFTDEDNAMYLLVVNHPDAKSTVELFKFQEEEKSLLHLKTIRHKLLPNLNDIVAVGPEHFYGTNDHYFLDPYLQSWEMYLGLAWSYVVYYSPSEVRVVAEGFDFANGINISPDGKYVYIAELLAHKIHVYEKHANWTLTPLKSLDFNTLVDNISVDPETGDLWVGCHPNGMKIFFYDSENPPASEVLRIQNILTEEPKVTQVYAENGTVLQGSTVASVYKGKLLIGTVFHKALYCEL

Regarding `Cc1n(C)cc[n+]1Cc1nc2ccccc2[nH]1`, the IC50 (commonly the concentration needed to halve the response being measured) in test [1] (read-out: IC50) amounted to 626 µM.
As for `CCCCn1cc[n+](Cc2cc(=O)oc3cc(C)cc(C)c23)c1`, the affinity in test [2], expressed as Ki, was 2.39 µM. For the same compound, the IC50 in test [1] (read-out: IC50) is 6.37 µM.
On to `CCCC[n+]1cn(Cn2nnc3ccccc32)c2ccccc21`, for which the IC50 in test [1] (read-out: IC50) came to 3330 µM.
`COc1cc(C[n+]2cn(Cn3nnc4ccccc43)c3ccccc32)cc(OC)c1OC.[Cl-]`: in test [1], the IC50 entry is on record as “Not Active”.
As for `O=C1COc2ccc(C(=O)C[n+]3cn(Cn4nnc5ccccc54)c4ccccc43)cc2N1`, in test [1] (read-out: IC50), the IC50 came out at 8.76 µM.
On to `CC(C)(C)c1ccc2oc(=O)cc(C[n+]3cn(Cn4nnc5ccccc54)c4ccccc43)c2c1`, for which the IC50 in test [1] (read-out: IC50) amounted to 627 µM.
`CCCCn1cc[n+](Cn2nnc3ccccc32)c1.[Cl-]`: in test [1], the IC50 entry was “Not Active”.
Regarding `Cc1ccc(-c2cc3cc(O)c(O)cc3oc2=O)cc1`, the half-maximal inhibitory concentration (IC50) in test [1] (read-out: IC50) was 3 µM.
On the same count and under the same terms, next, `Cc1ccc2c(C[n+]3cn(Cn4nnc5ccccc54)c4ccccc43)cc(=O)oc2c1C`: 237 µM.
As for `Cn1cc[n+](Cn2nnc3ccccc32)c1.[Cl-]`, the half-maximal inhibitory concentration (IC50) entry in test [1] was “Not Active”.
With `Cc1n(C)cc[n+]1Cn1nnc2ccccc21.[Cl-]`, the concentration for half-maximal inhibition (IC50) entry in test [1] is on record as “Not Active”.
`CC(C)(C)c1ccc2oc(=O)cc(CCl)c2c1`: in test [1] (read-out: IC50), the IC50 is 40 µM.
`Cc1ccc2c(CCl)cc(=O)oc2c1C`: the concentration for half-maximal inhibition (IC50) in test [1] (read-out: IC50) amounted to 21.4 µM.
`Cc1cc(C)c2c(CCl)cc(=O)oc2c1`: the half-maximal inhibitory concentration (IC50) in test [1] (read-out: IC50) is 31.4 µM.
Take `Cn1cc[n+](Cc2nc3ccccc3[nH]2)c1`: the IC50 in test [1] (read-out: IC50) was 19 µM.
Take `CCCCn1cc[n+](Cc2nc3ccccc3[nH]2)c1`: in test [1] (read-out: IC50), the IC50 was 29 µM.
For `Cc1cc(C)c2c(C[n+]3ccn(C)c3)cc(=O)oc2c1`, the half-inhibitory concentration (IC50) in test [1] (read-out: IC50) was determined as 23.7 µM.
Same read-out and setting: as for `Cc1cc(C)c2c(C[n+]3ccn(C)c3C)cc(=O)oc2c1`, the figure is 317 µM.
Regarding `c1ccc2c(c1)ncn2Cn1nnc2ccccc21`, the 50% inhibitory concentration (IC50) in test [1] (read-out: IC50) was 564 µM.
Regarding `c1ccc(C[n+]2cn(Cn3nnc4ccccc43)c3ccccc32)cc1`, the half-maximal inhibitory concentration (IC50) in test [1] (read-out: IC50) came to 2060 µM.
Regarding `[Cl-].c1ccc2c(c1)nnn2Cn1c[n+](Cn2nnc3ccccc32)c2ccccc21`, the IC50 entry in test [1] is listed as “Not Active”.
